# Screens deposited in PubChem BioAssay by Broad Institute.
# CAL PDZ FP-1 – blocks peptide binding to the human CAL PDZ domain. Q9HD26. purified CAL PDZ, TMR-peptide fluorescence polarization, 1 h. inhibition, % at 24.9 µM. 0.92% of 300,000 active;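 active means mean inhibition of at least 30% with at least half of replicates also reaching 30%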;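 further: 0% = DMSO neutral control and 100% = excess unlabeled competitor peptide PRC23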
# ARNT-TACC3 inh – disrupts binding between human ARNT and TACC3; AID 623870; inhibition, % at 9.99 µM; 0.66% of 390,000 active; Q9Y6A5; AlphaScreen His-ARNT PAS-B/GST-TACC3 binding, luminescence; TACC3 fragment carries E629A point mutation;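 active means mean inhibition of replicates at least 50% and at least half of replicates each reaching 50%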;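 further: 0% = complete ARNT plus TACC3 wells and 100% = ARNT alone without TACC3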
# CAL PDZ FP-2 – inhibitors of human CAL PDZ peptide binding; Q9HD26; purified CAL PDZ, TMR-peptide fluorescence polarization, 1 h; inhibition, % at 20 µM; 0.02% of 330,000 active; AID 504414;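 active means highest replicate inhibition of at least 40%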;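 further: plate controls were DMSO neutral control wells for no effect and unlabeled competitor peptide control wells for full effect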
#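 Test system: purified CerCALP PDZ construct; Compound dosing: one concentration, 20 µM compound; Also added: TMR-labelled reporter peptide T*-PRC34 bound in PDZ groove; Read-out: inhibition from polarization loss; Controls: unlabelled peptide and DMSO controls; Signal: FP readout, S and P plane fluorescence; Incubation: 1 h at RT.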
# The depositor's hits bear a star; . = not tested or not shown; + = active, no number. A selection: hits, their analogues and other compounds. The true share with any hit is near 1.2%.
SMILES,CAL PDZ FP-1,ARNT-TACC3 inh,CAL PDZ FP-2
Cc1sc(NC(=O)Cc2ccc3c(c2)OCO3)nc1-c1ccc2c(c1)CCN2C(=O)c1ccc(F)cc1,-3,-6,-1
CN(C(=O)c1ccccc1F)C(c1ccccc1)c1ccccc1,42*,10,0
O=C(C[C@H]1C[C@@H]2c3cc(NC(=O)Nc4ccccc4)ccc3O[C@@H]2[C@H](CO)O1)NCC1CC1,.,-1,.
Cc1ccccc1S(=O)(=O)N[C@@H]1CC[C@@H](CCn2cc(Cc3ccccc3)nn2)O[C@@H]1CO,.,15,.
C/C(CC(=O)Nc1ccc2c(c1)OCCO2)=N\NC(=O)COc1ccc(C)cc1,-1,0,-1
Cc1ccc(S(=O)(=O)N(C)C[C@H]2Oc3c(NC(=O)Nc4ccc5c(c4)OCO5)cccc3C(=O)N([C@@H](C)CO)C[C@H]2C)cc1,.,-22,.
C[C@@H]1CN([C@@H](C)CO)C(=O)Cc2cc(NS(=O)(=O)c3cccs3)ccc2O[C@@H]1CN(C)C(=O)NC1CCCCC1,.,-19,.
O=C(CNC(=O)c1ccc2c(c1)OCCO2)N/N=C/c1ccc([N+](=O)[O-])cc1,-2,-5,-1
CCC(COC(=O)c1ccccc1)Oc1cc(NCc2ccccc2)c2ncn(C(C)C)c2c1 (stereo not drawn),0,17,1
CCC(=O)NCc1csc(-c2cccs2)n1,-5,-4,-1
Cc1cc(NC(=O)CC(C)C)c(=O)n(Cc2ccccc2F)c1,-2,+,-1
C=CCNCCCCOc1ccc(OCC)cc1,45*,-3,.
COc1cc(NCCCCCCN)c2ncccc2c1OC,0,52*,1
Cc1ccc(-c2nn(C)c(=O)c3ccccc23)cc1CNS(C)(=O)=O,-3,.,-2
Cc1noc(C)c1NC(=O)Nc1ccc2c(c1)C(=O)N([C@@H](C)CO)C[C@@H](C)[C@@H](CN(C)C(=O)c1ccccc1)OCCCC[C@@H](C)O2,.,1,.
CC(C)C(C(=O)Nc1ncn[nH]1)N1C(=O)c2ccccc2C1=O (stereo not drawn),1,36*,0
COc1cc(C(=O)NCc2nnc(SCC(=O)Nc3cc(C)cc(C)c3)o2)cc(OC)c1OC,-1,-3,-2
Cc1ccc(S(=O)(=O)N(C)C[C@@H]2Oc3c(NC(=O)c4cnccn4)cccc3C(=O)N([C@@H](C)CO)C[C@@H]2C)cc1,.,15,.
Cc1cccc(NC(=S)N2CCCCC2)c1,-2,-12,-1
CCn1c(COc2ccccc2C)nnc1SCC(=O)NCc1ccccc1,.,2,-2
Cc1nc2ccc(C(=O)N/N=C/c3cc([N+](=O)[O-])ccc3O)cc2[nH]1,-3,14,-4
CC1=NN(c2nc3ccccc3[nH]2)C(=O)/C1=C/N(C)C,-1,68*,-1
CCC(=O)N(C)C[C@@H]1Oc2ncc(C#Cc3ccncc3)cc2C(=O)N([C@H](C)CO)C[C@@H]1C,.,0,.
CCS(=O)(=O)Nc1ccc2c(c1)C(=O)N(C)C[C@@H](OC)[C@@H](C)CN(C(=O)NC(C)C)[C@H](C)CO2,.,-9,.
Cc1ccc(S(=O)(=O)n2nc(C)c(S(=O)(=O)N3CCOCC3)c2C)cc1,-3,-4,1
SMILES,CAL PDZ FP-1,ARNT-TACC3 inh,CAL PDZ FP-2
CCOC(=O)C1Nc2ccc(C(=O)O)cc2C2C=CCC12 (stereo not drawn),44*,9,.
C[C@@H]1CN([C@H](C)CO)C(=O)c2cc(NC(=O)Nc3ccc(F)cc3)ccc2O[C@H]1CN(C)Cc1ccc2c(c1)OCO2,.,3,.
CCN(C(=O)CCc1ccccc1)C1CCCCC1,64*,-15,0
O=C(NCc1ccncc1)C(=O)N/N=C/c1ccccn1,56*,9,-2
CN=c1scc(-c2ccccc2F)n1/N=C/c1ccc(O)c(O)c1O,-2,53*,11
COc1ccc(NC(=O)Nc2cccc3c2O[C@@H](CN(C)C)[C@@H](C)CN([C@@H](C)CO)C3=O)cc1,.,-2,.
CCNc1nc(NCC)nc(C(=O)OCCO)n1,.,49*,-1
COc1ccc(S(=O)(=O)N(C)C[C@H]2OCCCC[C@@H](C)Oc3ccc(NC(=O)CCCN(C)C)cc3C(=O)N([C@@H](C)CO)C[C@H]2C)cc1,.,-8,.
C[C@H]1CN([C@@H](C)CO)C(=O)Cc2cc(NS(=O)(=O)c3ccc(F)cc3)ccc2O[C@@H]1CN(C)Cc1ccc(C(=O)O)cc1,.,-1,.
Cc1noc(C)c1NC(=O)Nc1ccc2c(c1)CC(=O)N([C@H](C)CO)C[C@H](C)[C@H](CN(C)C(=O)Nc1ccc(F)cc1)O2,.,-2,.
O=C(Nc1ccc(F)cc1)c1nc[nH]c1C(=O)Nc1ccccc1[N+](=O)[O-],-3,-3,0
COc1ccc(NC(=O)COC(=O)COc2cccc(Br)c2)cc1OC,36*,4,11
O=C(c1ccccc1)c1c[nH]c(C(=O)C(Cl)(Cl)Cl)c1,1,-7,0
COc1cnc(-c2ccccc2)nc1Oc1ccccc1C,.,-18,0
O=C1c2cccc(NCCCNCCO)c2C(=O)c2cccc(NCCCNCCO)c21,-3,49*,7
CSc1nc(NCCOCCO)c2sc3nc(-c4ccco4)c4c(c3c2n1)CCC4,66*,-32,0
CN(CC(=O)Nc1ccc(Cl)cc1)S(=O)(=O)c1ccc2c(c1)n(C)c(=O)c(=O)n2C,+,-2,-1
CCNC(=O)C[C@H]1CC[C@@H]2[C@@H](COc3ccc(NC(=O)Nc4cccc(OC)c4)cc3C(=O)N2C)O1,.,21,.
O=C1NN(c2ccccc2)C(=O)/C1=C/c1ccc(-c2ccc(Cl)c(C(=O)O)c2)o1,-6,2,-1
Cc1cccc(S(=O)(=O)N2C[C@H]3[C@@H](c4ccccc42)[C@H](CO)N3Cc2ccccn2)c1,.,20*,.
Cc1ccc(NC2C(=O)NC(=O)NC2=O)cc1,-4,41*,-1
COc1ccccc1NC(=O)N(C)C[C@@H]1OCc2cn(nn2)CCCC(=O)N([C@@H](C)CO)C[C@@H]1C,.,-4,.
Cc1nc2ncccn2c1-c1csc(Nc2ccc(N(C)C)cc2)n1,5,18,0
OCCCNC(=S)Nc1ccc(Oc2ccccc2)cc1,-4,.,-2
CC(C)NC(=O)N(C)C[C@H]1OCCCC[C@H](C)Oc2ccc(NS(=O)(=O)c3ccc(F)cc3)cc2C(=O)N([C@@H](C)CO)C[C@H]1C,.,-2,.
SMILES,CAL PDZ FP-1,ARNT-TACC3 inh,CAL PDZ FP-2
O=C(NCC[C@H]1CC[C@H](NC(=O)c2cccnc2)[C@@H](CO)O1)Nc1ccc(F)cc1,.,2,.
Nn1c(SCC(=O)Nc2ccc3c(c2)OCCO3)nnc1-c1ccccn1,-3,70*,0
CNC[C@H]1Oc2ccc(NC(=O)C3CCCCC3)cc2CC(=O)N([C@@H](C)CO)C[C@H]1C,.,-2,.
O=C(COc1ccccc1[N+](=O)[O-])NCC1COc2ccccc2O1 (stereo not drawn),30*,17,0
Cc1ccc(NC(=O)CCCn2c(=O)oc3ccccc32)c(O)c1,4,0,-1
CCOc1ccc(N(CC(=O)NCc2ccc(C)cc2)S(=O)(=O)c2c(C)[nH]c(=O)[nH]c2=O)cc1,38*,-1,-1
O=C(Nc1cccc(C(=O)NC2CCCCC2)c1)c1ccccc1,-2,.,-1
CCOC(=O)C1CCN(c2c(NCCN(CC)c3ccccc3)c(=O)c2=O)CC1,54*,4,0
CN(C)S(=O)(=O)c1cccc(NC(=O)COC(=O)c2ccc([N+](=O)[O-])o2)c1,-4,64*,-1
